Each structure is given as a SMILES string.

For test [1], the system named is Rattus norvegicus. The test can be described thus: Inhibition of increase in serum glucose level in sucrose-loaded Wistar rat at 125 mg/kg, po after 2 hrs. The test is classed as functional. The gist of the method: (§1)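 Male Wistar rats (about 130-150 g) fasted 20-24 h, water allowed. Test sample suspended in 5% acacia solution, given orally at 10 mL/kg; controls get vehicle. Thirty minutes later, 20% (w/v) sucrose at 5 mL/kg po (water for the normal group). Serum taken 0.5, 1 and 2 h after loading; glucose measured by glucose-oxidase method. Means ± SEM; one-way ANOVA with Dunnett's test.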

Test [2] deals with Rattus norvegicus. The test can be described thus: Inhibition of increase in serum glucose level in sucrose-loaded Wistar rat at 125 mg/kg, po after 1 hr. The test is classed as functional. In short, it runs like this: as §1
For test [3], the system named is Rattus norvegicus. The test can be described thus: Inhibition of increase in serum glucose level in sucrose-loaded Wistar rat at 500 mg/kg, po after 0.5 hrs. The test is classed as functional. In short, it runs like this:
as §1

Test [4] has as its system Rattus norvegicus. The test can be described thus: Inhibition of increase in serum glucose level in sucrose-loaded Wistar rat at 125 mg/kg, po after 0.5 hrs. The test is classed as functional. The gist of the method:
as §1

In test [5] the test system is Rattus norvegicus. As to the kind of experiment: Inhibition of increase in serum glucose level in sucrose-loaded Wistar rat at 500 mg/kg, po after 2 hrs. The test is classed as functional. The gist of the method: as §1
In test [6] the test system is Rattus norvegicus. As to the kind of experiment: Inhibition of increase in serum glucose level in sucrose-loaded Wistar rat at 500 mg/kg, po after 1 hr. The test is classed as functional. In short, it runs like this:
as §1

In test [7] the test system is Mus musculus. As to the kind of experiment: Suppression of gastric emptying in CMC-Na-loaded mouse at 25 mg/kg, po after 30 mins. The test is classed as functional, Stomach. The gist of the method:
(§2)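 Male ddY mice (about 30-32 g) fasted 20-24 h, dosed orally in 5% acacia (10 mL/kg) 30 min before an intragastric meal of 1.5% CMC-Na with 0.05% phenol red (0.5 mL/mouse). Killed 30 min later; stomach homogenized in 0.1 M NaOH, TCA-deproteinized, alkalinized, read at 560 nm. Emptying % calculated against mice killed immediately after the meal. Means ± SEM, Dunnett's test.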

In test [8] the test system is Rattus norvegicus. As to the kind of experiment: Inhibition of increase in serum glucose level in sucrose-loaded Wistar rat at 50 mg/kg, po after 0.5 hrs. It is filed as functional. In short, it runs like this: as §1
The test system of test [9] is Mus musculus. As to the kind of experiment: Suppression of gastric emptying in CMC-Na-loaded mouse at 50 mg/kg, po after 30 mins. The test is classed as functional, Stomach. The gist of the method: as §2
Test [10] concerns Rattus norvegicus. As to the kind of experiment: Inhibition of increase in serum glucose level in sucrose-loaded Wistar rat at 100 mg/kg, po after 0.5 hrs. The test is classed as functional. In short, it runs like this:
as §1

Test [11] deals with Rattus norvegicus. The test can be described thus: Inhibition of increase in serum glucose level in sucrose-loaded Wistar rat at 25 mg/kg, po after 0.5 hrs. It is filed as functional. In short, it runs like this:
as §1

Test [12] deals with Rattus norvegicus. As to the kind of experiment: Inhibition of increase in serum glucose level in sucrose-loaded Wistar rat at 100 mg/kg, po after 1 hr. The test is classed as functional. In short, it runs like this:
as §1

In test [13] the test system is Rattus norvegicus. The test can be described thus: Inhibition of increase in serum glucose level in sucrose-loaded Wistar rat at 25 mg/kg, po after 1 hr. It is filed as functional. The gist of the method: as §1
The test system of test [14] is Rattus norvegicus. The test can be described thus: Inhibition of increase in serum glucose level in sucrose-loaded Wistar rat at 50 mg/kg, po after 2 hrs. The test is classed as functional. The gist of the method: as §1
In test [15] the test system is Rattus norvegicus. The test can be described thus: Inhibition of increase in serum glucose level in sucrose-loaded Wistar rat at 100 mg/kg, po after 2 hrs. The test is classed as functional. The gist of the method: as §1
In test [16] the test system is Rattus norvegicus. As to the kind of experiment: Inhibition of increase in serum glucose level in sucrose-loaded Wistar rat at 50 mg/kg, po after 1 hr. It is filed as functional. The gist of the method: as §1
The subject of test [17] is Rattus norvegicus. As to the kind of experiment: Inhibition of increase in serum glucose level in sucrose-loaded Wistar rat at 25 mg/kg, po after 2 hrs. It is filed as functional. In short, it runs like this: as §1
The subject of test [18] is Rattus norvegicus. As to the kind of experiment: Inhibition of increase in serum glucose level in sucrose-loaded Wistar rat at 12.5 mg/kg, po after 1hr. It is filed as functional. The gist of the method: as §1
In test [19] the test system is Rattus norvegicus. As to the kind of experiment: Inhibition of increase in serum glucose level in sucrose-loaded Wistar rat at 12.5 mg/kg, po after 2 hrs. It is filed as functional. In short, it runs like this:
as §1

Test [20] relates to Rattus norvegicus. As to the kind of experiment: Inhibition of increase in serum glucose level in sucrose-loaded Wistar rat at 12.5 mg/kg, po after 0.5 hrs. It is filed as functional. In short, it runs like this: as §1

As to `CN(C)C(=N)NC(=N)N` [METFORMIN], the Activity worked out at 115.5 mg/dL in the test with Rattus norvegicus [1]; 136 mg/dL in the test on Rattus norvegicus [2]; 113.1 mg/dL in the test on Rattus norvegicus [3]; 134.8 mg/dL with Rattus norvegicus [4]; 119.8 mg/dL with Rattus norvegicus [5]; 105.6 mg/dL in the test with Rattus norvegicus [6].

Regarding `C[C@@H]1CC[C@@]2(NC1)O[C@H]1C[C@H]3[C@@H]4CC=C5C[C@@H](O[C@@H]6O[C@H](CO)[C@H](O)[C@H](O[C@@H]7O[C@H](CO)[C@@H](O)[C@H](O)[C@H]7O)[C@H]6O[C@@H]6O[C@@H](C)[C@H](O)[C@@H](O)[C@H]6O)CC[C@]5(C)[C@H]4CC[C@]3(C)[C@H]1[C@@H]2C` [SOLASONINE], the Activity was found to be 75.4% in the test on Mus musculus [7]; 132.7 mg/dL with Rattus norvegicus [8]; 74.8% with Mus musculus [9]; 124.7 mg/dL in the test with Rattus norvegicus [10]; 158.8 mg/dL with Rattus norvegicus [11]; 122.4 mg/dL in the test on Rattus norvegicus [12]. For the same compound, the Activity was 157.6 mg/dL with Rattus norvegicus [13]; 135.4 mg/dL in the test on Rattus norvegicus [14]; 121.9 mg/dL with Rattus norvegicus [15]; 136.7 mg/dL in the test on Rattus norvegicus [16]; 129.5 mg/dL with Rattus norvegicus [17].

`C[C@@H]1CC[C@@]2(NC1)O[C@H]1C[C@H]3[C@@H]4CC=C5C[C@@H](O[C@@H]6O[C@H](CO)[C@@H](O[C@@H]7O[C@@H](C)[C@H](O)[C@@H](O)[C@H]7O)[C@H](O)[C@H]6O[C@@H]6O[C@@H](C)[C@H](O)[C@@H](O)[C@H]6O)CC[C@]5(C)[C@H]4CC[C@]3(C)[C@H]1[C@@H]2C` [SOLAMARGINE]: the Activity worked out at 73.7% in the test with Mus musculus [7]; 124.3 mg/dL with Rattus norvegicus [8]; 58.4% with Mus musculus [9]; 118.5 mg/dL in the test with Rattus norvegicus [10]; 141.7 mg/dL in the test with Rattus norvegicus [11]; 116.6 mg/dL with Rattus norvegicus [12]. The Activity in the test with Rattus norvegicus [13] came out at 139.9 mg/dL; in the test with Rattus norvegicus [14], 118.7 mg/dL; with Rattus norvegicus [15] it was 122.3 mg/dL; in the test with Rattus norvegicus [16], 117.1 mg/dL; in the test on Rattus norvegicus [17], 133.7 mg/dL.

Regarding `CCCCNC(=O)NS(=O)(=O)c1ccc(C)cc1` [TOLBUTAMIDE], the Activity in the test with Rattus norvegicus [18] came to 130.5 mg/dL; with Rattus norvegicus [11], 138.1 mg/dL; in the test with Rattus norvegicus [13] it was 106.3 mg/dL; in the test on Rattus norvegicus [19], 114.9 mg/dL; with Rattus norvegicus [17] it was 99.5 mg/dL; with Rattus norvegicus [20], 152.6 mg/dL.
